Measurements as given in ChEMBL document CHEMBL1781892, “Microwave assisted synthesis and structure-activity relationship of 4-hydroxy-N'-[1-phenylethylidene]-2H/2-methyl-1,2-benzothiazine-3-carbohydrazide 1,1-dioxides as anti-microbial agents” (2011).

Tests used:
Aspergillus niger [1] = test: Antifungal activity against Aspergillus niger using 1 x 10^5 spore/100 uL after 72 hrs by microdilution method; assay type: functional
Aspergillus flavus [2] = test: Antifungal activity against Aspergillus flavus using 1 x 10^5 spore/100 uL after 72 hrs by microdilution method; assay type: functional
Aspergillus fumigatus [3] = test: Antifungal activity against Aspergillus fumigatus using 1 x 10^5 spore/100 uL after 72 hrs by microdilution method; assay type: functional
Trichoderma viride [4] = test: Antifungal activity against Trichoderma viride using 1 x 10^5 spore/100 uL after 72 hrs by microdilution method; assay type: functional
[5] = Antifungal activity against Trichoderma reesei using 1 x 10^5 spore/100 uL after 72 hrs by microdilution method; assay type: functional
Method in brief: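 Spores washed from malt agar cultures with sterile 0.85% saline plus 0.1% Tween 80, adjusted to about 1.0×10^5 per 100 µl well. Compounds from a 1 mg/ml DMSO stock were serially diluted in malt broth with inoculum in 96-well plates and incubated 72 h at 28 °C. MIC is the lowest concentration with no visible growth under a binocular microscope. DMSO served as negative control.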

Curvularia australiensis [6] = test: Antifungal activity against Drechslera australiensis using 1 x 10^5 spore/100 uL after 72 hrs by microdilution method; assay type: functional
Aspergillus niger [7] = test: Antifungal activity against Aspergillus niger using 1 x 10^5 spore/100 uL assessed as 99.5% fungal killing of original inoculum after 72 hrs by microdilution method; assay type: functional
Aspergillus flavus [8] = test: Antifungal activity against Aspergillus flavus using 1 x 10^5 spore/100 uL assessed as 99.5% fungal killing of original inoculum after 72 hrs by microdilution method; assay type: functional
Aspergillus fumigatus [9] = test: Antifungal activity against Aspergillus fumigatus using 1 x 10^5 spore/100 uL assessed as 99.5% fungal killing of original inoculum after 72 hrs by microdilution method; assay type: functional
Trichoderma viride [10] = test: Antifungal activity against Trichoderma viride using 1 x 10^5 spore/100 uL assessed as 99.5% fungal killing of original inoculum after 72 hrs by microdilution method; assay type: functional
[11] = Antifungal activity against Trichoderma reesei using 1 x 10^5 spore/100 uL assessed as 99.5% fungal killing of original inoculum after 72 hrs by microdilution method; assay type: functional
Curvularia australiensis [12] = test: Antifungal activity against Drechslera australiensis using 1 x 10^5 spore/100 uL assessed as 99.5% fungal killing of original inoculum after 72 hrs by microdilution method; assay type: functional
Bacillus cereus = test: Antibacterial activity against Bacillus cereus using 1 x 10^4 CFU/ml inoculum after 24 hrs by microdilution method; assay type: functional
Bacillus subtilis = test: Antibacterial activity against Bacillus subtilis using 1 x 10^4 CFU/ml inoculum after 24 hrs by microdilution method; assay type: functional
Bacillus thuringiensis = test: Antibacterial activity against Bacillus thuringiensis using 1 x 10^4 CFU/ml inoculum after 24 hrs by microdilution method; assay type: functional
Staphylococcus aureus = test: Antibacterial activity against Staphylococcus aureus using 1 x 10^4 CFU/ml inoculum after 24 hrs by microdilution method; assay type: functional
Escherichia coli = test: Antibacterial activity against Escherichia coli using 1 x 10^4 CFU/ml inoculum after 24 hrs by microdilution method; assay type: functional
Pseudomonas aeruginosa = test: Antibacterial activity against Pseudomonas aeruginosa using 1 x 10^4 CFU/ml inoculum after 24 hrs by microdilution method; assay type: functional
Salmonella typhi = test: Antibacterial activity against Salmonella typhi using 1 x 10^4 CFU/ml inoculum after 24 hrs by microdilution method; assay type: functional, Salmonella enterica subsp. enterica serovar Typhi

| Structure (SMILES) | MIC (Aspergillus niger [1]) [×10⁻² umol] | MIC (Aspergillus flavus [2]) [×10⁻² umol] | MIC (Aspergillus fumigatus [3]) [×10⁻² umol] | MIC (Trichoderma viride [4]) [×10⁻² umol] | MIC [5] [×10⁻² µmol] | MIC (Curvularia australiensis [6]) [×10⁻² umol] | MFC (Aspergillus niger [7]) [×10⁻² umol] | MFC (Aspergillus flavus [8]) [×10⁻² umol] | MFC (Aspergillus fumigatus [9]) [×10⁻² umol] | MFC (Trichoderma viride [10]) [×10⁻² umol] | MFC [11] [×10⁻² µmol] | MFC (Curvularia australiensis [12]) [×10⁻² umol] | MIC (Bacillus cereus) [×10⁻² umol] | MIC (Bacillus subtilis) [×10⁻² umol] | MIC (Bacillus thuringiensis) [×10⁻² umol] | MIC (Staphylococcus aureus) [×10⁻² umol] | MIC (Escherichia coli) [×10⁻² umol] | MIC (Pseudomonas aeruginosa) [×10⁻² umol] | MIC (Salmonella typhi) [×10⁻² umol] |
| --- | --- | --- | --- | --- | --- | --- | --- | --- | --- | --- | --- | --- | --- | --- | --- | --- | --- | --- | --- |
| C/C(=N\NC(=O)C1=C(O)c2ccccc2S(=O)(=O)N1C)c1ccc(O)cc1 | >100 | >100 | >100 | >100 | > 100 | >100 | >200 | >200 | >200 | >200 | > 200 | >200 | 4.6 | 4.8 | 5 | 18.9 | 21 | 22.1 | 25.1 |
| C/C(=N\NC(=O)C1=C(O)c2ccccc2S(=O)(=O)N1C)c1ccc(N)cc1 | 83.7 | 82.9 | 73.6 | 71.1 | 68 | 69.8 | 167 | 166.3 | 151.6 | 142 | 136 | 133.7 | 6.2 | 6.2 | 6.3 | 20.4 | 22.4 | 24.3 | 27.5 |
| C/C(=N\NC(=O)C1=C(O)c2ccccc2S(=O)(=O)N1)c1ccc(I)cc1 | 91.5 | 89.9 | 82 | 71.3 | 70.3 | 74 | 166.1 | 179.8 | 159.2 | 139.7 | 134 | 145.8 | 9.1 | 9.5 | 9.4 | 28.2 | 29.5 | 30.9 | 33.4 |
| COc1cccc(/C(C)=N/NC(=O)C2=C(O)c3ccccc3S(=O)(=O)N2)c1 | 90.1 | 92.7 | 85.9 | 80.7 | 80 | 82 | 176.3 | 198.4 | 181.2 | 149.9 | 161 | 162.7 | 7.2 | 7.5 | 7.7 | 24.5 | 25.6 | 26.7 | 29.3 |
| C/C(=N\NC(=O)C1=C(O)c2ccccc2S(=O)(=O)N1)c1ccc(F)cc1F | 76.6 | 76.4 | 69.8 | 72 | 69 | 72.3 | 160.3 | 168.7 | 118.2 | 139.6 | 138 | 145.7 | 7.8 | 8 | 8.2 | 28.1 | 29.2 | 30.6 | 33.2 |
| C/C(=N\NC(=O)C1=C(O)c2ccccc2S(=O)(=O)N1C)c1ccccc1O | >100 | >100 | >100 | >100 | > 100 | >100 | >200 | >200 | >200 | >200 | > 200 | >200 | 4 | 4.2 | 4 | 17.7 | 19.6 | 20.2 | 22.3 |
| C/C(=N\NC(=O)C1=C(O)c2ccccc2S(=O)(=O)N1)c1ccc(O)cc1 | >100 | >100 | >100 | >100 | > 100 | >100 | >200 | >200 | >200 | >200 | > 200 | >200 | 4.8 | 4.9 | 5 | 19 | 21.3 | 22.6 | 25.2 |
| C/C(=N\NC(=O)C1=C(O)c2ccccc2S(=O)(=O)N1)c1cccc(O)c1 | >100 | >100 | >100 | >100 | > 100 | >100 | >200 | >200 | >200 | >200 | > 200 | >200 | 4.5 | 4.6 | 4.4 | 18.4 | 19.7 | 21.2 | 23.5 |
| C/C(=N\NC(=O)C1=C(O)c2ccccc2S(=O)(=O)N1)c1ccccc1O | >100 | >100 | >100 | >100 | > 100 | >100 | >200 | >200 | >200 | >200 | > 200 | >200 | 4.2 | 4.4 | 4.1 | 17.8 | 19.9 | 20.6 | 22.7 |
| COc1ccc(/C(C)=N/NC(=O)C2=C(O)c3ccccc3S(=O)(=O)N2C)cc1 | 87.2 | 86.1 | 77.6 | 79.2 | 78.9 | 80 | 180.7 | 170 | 149.5 | 158.4 | 158 | 159.9 | 7.9 | 7.6 | 7.8 | 26.3 | 27.9 | 29.2 | 32.4 |
| C/C(=N\NC(=O)C1=C(O)c2ccccc2S(=O)(=O)N1)c1ccc(Cl)cc1 | 82.9 | 81.9 | 72.7 | 67.3 | 62.5 | 64.4 | 145.4 | 163 | 140.1 | 114.7 | 125 | 130.5 | 11.7 | 12.5 | 12.3 | 30.8 | 31.2 | 32.4 | – |
